According to ChEMBL document CHEMBL1121813, “Dihydrochalcone sweeteners. A study of the atypical temporal phenomena” (1981):

Key:
Format in all cases: functional
Homo sapiens [1] = species on record: Homo sapiens; experiment: Number of taste judgments per compound
Homo sapiens [2] = species on record: Homo sapiens; experiment: Experimentally determined perceived intensity of compound at a concentration of 1000 ppm (mean value)
Procedure, shortened: (§1)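 Trained human sensory panel of judges tasted aqueous solutions of the compound. Samples had to be ≥95 weight % pure (HPLC, proton titration, Karl Fischer), non-mutagenic in five Salmonella typhimurium strains with and without microsomal activation, and non-toxic in a single-oral-dose mouse test. Perceived intensity (Ip) was read from time–intensity curves at 4- or 6-s intervals and averaged. Outliers at the 95% level were rejected by t-value. Values reported as mean (2Sm).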

Homo sapiens [3] = species on record: Homo sapiens; experiment: Percentage of judgments reporting an aftertaste at a concentration of 1000 ppm and character thereof
Procedure, shortened: (§2)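 Trained judges tasted aqueous solutions of the compounds, which had to be ≥95 weight percent pure and to have passed mutagenicity and single oral dose toxicity screening. The value is the percentage of panel judgments reporting an aftertaste. Where given, its character is recorded as sweet, bitter or bitter-sweet.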

Homo sapiens [4] = species on record: Homo sapiens; experiment: Percentage of judgments reporting an aftertaste at a concentration of 2000 ppm and character thereof; procedure, shortened: as §2
Homo sapiens [5] = species on record: Homo sapiens; experiment: Experimentally determined perceived intensity of compound at a concentration of 2000 ppm (mean value); procedure, shortened: as §1
Homo sapiens [6] = species on record: Homo sapiens; experiment: Sweet character at a concentration of 1011 ppm (mean value)
Homo sapiens [7] = species on record: Homo sapiens; experiment: Percentage of judgments reporting an aftertaste at a concentration of 1011 ppm and character thereof; Bitter-sweet; procedure, shortened: as §2
Homo sapiens [8] = species on record: Homo sapiens; experiment: Sweet / Bitter character at a concentration of 1011 ppm (mean value)
Homo sapiens [9] = species on record: Homo sapiens; experiment: Experimentally determined perceived intensity of compound at a concentration of 1011 ppm (mean value); procedure, shortened: as §1
Homo sapiens [10] = species on record: Homo sapiens; experiment: Bitter character at a concentration of 1011 ppm (mean value)
Procedure, shortened: (§3)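 Trained human panel tasted aqueous solutions. Each judge reported whether there was an aftertaste and its character (sweet, bitter or bitter-sweet). The value is the percentage of judgments reporting a bitter aftertaste.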

Homo sapiens [11] = species on record: Homo sapiens; experiment: Salty character at a concentration of 1011 ppm (mean value)
Homo sapiens [12] = species on record: Homo sapiens; experiment: Intensity calculated on a weight basis relative to an 85500 ppm sucrose solution at a concentration of 1011 ppm (mean value)
Procedure, shortened: (§4)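 Trained human panel tasted aqueous solutions of purity-checked (≥95 weight percent) compounds cleared for mutagenicity and mouse oral toxicity. Weight-basis intensity I_w = perceived intensity × (85500 ppm sucrose / compound concentration in ppm). The mean is reported with 2S_m limits; data deviating excessively at 95% confidence were rejected by the t-value method.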

Homo sapiens [13] = species on record: Homo sapiens; experiment: Intensity calculated on a molar basis relative to a 0.25 M sucrose solution at a concentration of 1011 ppm (mean value)
Procedure, shortened: (§5)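 Trained human judges tasted aqueous solutions of the test compound; compounds were first required to be ≥95 weight percent pure and free of mutagenicity (five Salmonella typhimurium strains, ± microsomal activation) and of single oral dose mouse toxicity. Molar intensity I_m = perceived intensity × (0.25 M sucrose / compound molar concentration). The mean is reported with 2S_m limits; outliers were rejected at 95% confidence by t-value.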

Homo sapiens [14] = species on record: Homo sapiens; experiment: Sour character at a concentration of 1011 ppm (mean value)
Homo sapiens [15] = species on record: Homo sapiens; experiment: Other taste character at a concentration of 1011 ppm (mean value)
Procedure, shortened: (§6)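 Trained human panel tasted aqueous solutions of each compound. Aftertaste is scored as the percentage of judgments reporting one, with its character coded sweet (s), bitter (b) or bitter-sweet (bs).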

Homo sapiens [16] = species on record: Homo sapiens; experiment: Intensity calculated on a weight basis relative to an 85500 ppm sucrose solution at a concentration of 720 ppm (mean value); procedure, shortened: as §4
Homo sapiens [17] = species on record: Homo sapiens; experiment: Intensity calculated on a molar basis relative to a 0.25 M sucrose solution at a concentration of 720 ppm (mean value); procedure, shortened: as §5
Homo sapiens [18] = species on record: Homo sapiens; experiment: Experimentally determined perceived intensity of compound at a concentration of 720 ppm (mean value); procedure, shortened: as §1
Homo sapiens [19] = species on record: Homo sapiens; experiment: Salty character at a concentration of 720 ppm (mean value)
Homo sapiens [20] = species on record: Homo sapiens; experiment: Other taste character at a concentration of 720 ppm (mean value)
Procedure, shortened: (§7)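 Trained human sensory panel (Swartz method) tasted dilute aqueous solutions of the compounds, which had to be ≥95 weight percent pure and free of mutagenicity and toxicity. Taste character is reported as the mean value with 2S_m limits. Data deviating excessively at the 95% confidence level were rejected by the t-value method.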

Homo sapiens [21] = species on record: Homo sapiens; experiment: Bitter character at a concentration of 720 ppm (mean value); procedure, shortened: as §3
Homo sapiens [22] = species on record: Homo sapiens; experiment: Sour character at a concentration of 720 ppm (mean value)
Homo sapiens [23] = species on record: Homo sapiens; experiment: Percentage of judgments reporting an aftertaste at a concentration of 720 ppm and character thereof
Homo sapiens [24] = species on record: Homo sapiens; experiment: Sweet / Bitter character at a concentration of 720 ppm (mean value); 50/50
Homo sapiens [25] = species on record: Homo sapiens; experiment: Sweet character at a concentration of 720 ppm (mean value)
Homo sapiens [26] = species on record: Homo sapiens; experiment: Percentage of judgments reporting an aftertaste at a concentration of 2000 ppm; procedure, shortened: as §2
Homo sapiens [27] = species on record: Homo sapiens; experiment: Salty character at a concentration of 2000 ppm (mean value); procedure, shortened: as §7
Homo sapiens [28] = species on record: Homo sapiens; experiment: Intensity calculated on a weight basis relative to an 85500 ppm sucrose solution at a concentration of 2000 ppm (mean value); procedure, shortened: as §4
Homo sapiens [29] = species on record: Homo sapiens; experiment: Intensity calculated on a molar basis relative to a 0.25 M sucrose solution at a concentration of 2000 ppm (mean value); procedure, shortened: as §5
Homo sapiens [30] = species on record: Homo sapiens; experiment: Bitter character at a concentration of 2000 ppm (mean value); procedure, shortened: as §3
Homo sapiens [31] = species on record: Homo sapiens; experiment: Sweet character at a concentration of 2000 ppm (mean value); procedure, shortened: as §7
Homo sapiens [32] = species on record: Homo sapiens; experiment: Sour character at a concentration of 2000 ppm (mean value); procedure, shortened: as §7
Homo sapiens [33] = species on record: Homo sapiens; experiment: Other taste character at a concentration of 2000 ppm (mean value); procedure, shortened: as §6
Homo sapiens [34] = species on record: Homo sapiens; experiment: Sweet / Bitter character at a concentration of 2000 ppm (mean value)
Homo sapiens [35] = species on record: Homo sapiens; experiment: Intensity calculated on a weight basis relative to an 85500 ppm sucrose solution at a concentration of 249 ppm (mean value); procedure, shortened: as §4
Homo sapiens [36] = species on record: Homo sapiens; experiment: Other taste character at a concentration of 249 ppm (mean value); procedure, shortened: as §7
Homo sapiens [37] = species on record: Homo sapiens; experiment: Percentage of judgments reporting an aftertaste at a concentration of 249 ppm and character thereof; procedure, shortened: as §2
Homo sapiens [38] = species on record: Homo sapiens; experiment: Salty character at a concentration of 249 ppm (mean value)
Homo sapiens [39] = species on record: Homo sapiens; experiment: Sweet / Bitter character at a concentration of 249 ppm (mean value); 97/3
Homo sapiens [40] = species on record: Homo sapiens; experiment: Bitter character at a concentration of 249 ppm (mean value); procedure, shortened: as §3
Homo sapiens [41] = species on record: Homo sapiens; experiment: Sour character at a concentration of 249 ppm (mean value)
Homo sapiens [42] = species on record: Homo sapiens; experiment: Experimentally determined perceived intensity of compound at a concentration of 249 ppm (mean value); procedure, shortened: as §1
Homo sapiens [43] = species on record: Homo sapiens; experiment: Sweet character at a concentration of 249 ppm (mean value)
Homo sapiens [44] = species on record: Homo sapiens; experiment: Intensity calculated on a molar basis relative to a 0.25 M sucrose solution at a concentration of 249 ppm (mean value); procedure, shortened: as §5

Structure (SMILES): COc1ccc(CNC(=O)c2c(O)cc(O)cc2O)cc1O
- Judgments (Homo sapiens [1]): 1
- IP (Homo sapiens [2]): 0
- Judgments (Homo sapiens [3]): 0

Structure (SMILES): CNc1ccc(CCC(=O)c2c(O)cc(OCC(=O)[O-])cc2O)cc1O.[Na+]
- Judgments (Homo sapiens [4]): 0
- Judgments (Homo sapiens [1]): 1
- IP (Homo sapiens [5]): 0

Structure (SMILES): COc1ccc(CCc2noc3cc(OCCCS(=O)(=O)[O-])cc(O)c23)cc1O.[K+]
- Judgments (Homo sapiens [1]): 12
- Taste character (Homo sapiens [6]): 41
- Judgments (Homo sapiens [7]): 100
- Taste character (Homo sapiens [8]): 52
- IP (Homo sapiens [9]): 0.49
- Taste character (Homo sapiens [10]): 38
- Taste character (Homo sapiens [11]): 0
- IW (Homo sapiens [12]): 41
- IM (Homo sapiens [13]): 56
- Taste character (Homo sapiens [14]): 0
- Taste character (Homo sapiens [15]): 21

Structure (SMILES): COc1ccc(CNC(=O)c2c(O)cc(OCC(=O)[O-])cc2O)cc1O.[Na+]
- Judgments (Homo sapiens [4]): 0
- Judgments (Homo sapiens [1]): 1
- IP (Homo sapiens [5]): 0

Structure (SMILES): COc1ccc(CCC(=O)c2c(O)cc(OCCCN)cc2O)cc1O
- Judgments (Homo sapiens [1]): 1
- IW (Homo sapiens [16]): 180
- IM (Homo sapiens [17]): 190
- IP (Homo sapiens [18]): 1.5
- Taste character (Homo sapiens [19]): 0
- Taste character (Homo sapiens [20]): 0
- Taste character (Homo sapiens [21]): 50
- Taste character (Homo sapiens [22]): 0
- Judgments (Homo sapiens [23]): 100
- Taste character (Homo sapiens [24]): 50
- Taste character (Homo sapiens [25]): 50

Structure (SMILES): COc1ccc(C2OC[C@@H]3OC(O)[C@@H](O)[C@H](O)[C@H]3O2)cc1O (stereo partly specified)
- Judgments (Homo sapiens [1]): 1
- Judgments (Homo sapiens [26]): 0
- Taste character (Homo sapiens [27]): 0
- IP (Homo sapiens [5]): 0.3
- IW (Homo sapiens [28]): 10
- IM (Homo sapiens [29]): 10
- Taste character (Homo sapiens [30]): 100
- Taste character (Homo sapiens [31]): 0
- Taste character (Homo sapiens [32]): 0
- Taste character (Homo sapiens [33]): 0
- Taste character (Homo sapiens [34]): 0

Structure (SMILES): COc1ccc(CCC(=O)c2c(O)cc(OC(CC(O)CO)C(=O)[O-])cc2O)cc1O.[Na+] (stereo unspecified)
- Judgments (Homo sapiens [4]): 0
- Judgments (Homo sapiens [1]): 1
- IP (Homo sapiens [5]): 0

Structure (SMILES): COc1ccc(CCC(=O)c2c(O)cc(OCC(=O)CC(=O)[O-])cc2O)cc1O.[Na+]
- Judgments (Homo sapiens [1]): 24
- IW (Homo sapiens [35]): 310
- Taste character (Homo sapiens [36]): 12
- Judgments (Homo sapiens [37]): 100
- Taste character (Homo sapiens [38]): 0
- Taste character (Homo sapiens [39]): 97
- Taste character (Homo sapiens [40]): 3
- Taste character (Homo sapiens [41]): 0
- IP (Homo sapiens [42]): 0.89
- Taste character (Homo sapiens [43]): 85
- IM (Homo sapiens [44]): 380
